Reference: ChEMBL document CHEMBL4840303, “Design, synthesis, biological evaluation and pharmacophore model analysis of novel tetrahydropyrrolo[3,4-c]pyrazol derivatives as potential TRKs inhibitors” (Eur J Med Chem, 2021)

What was measured:
[1] = molecular target: Mitogen-activated protein kinase 3 (Homo sapiens) (UniProt P27361); assay: Inhibition of recombinant GST-tagged full length human ERK1 expressed in Escherichia coli expression system at 1 uM measured by select screen assay relative to control
Chain of Mitogen-activated protein kinase 3 (Homo sapiens) (P27361 whole entry): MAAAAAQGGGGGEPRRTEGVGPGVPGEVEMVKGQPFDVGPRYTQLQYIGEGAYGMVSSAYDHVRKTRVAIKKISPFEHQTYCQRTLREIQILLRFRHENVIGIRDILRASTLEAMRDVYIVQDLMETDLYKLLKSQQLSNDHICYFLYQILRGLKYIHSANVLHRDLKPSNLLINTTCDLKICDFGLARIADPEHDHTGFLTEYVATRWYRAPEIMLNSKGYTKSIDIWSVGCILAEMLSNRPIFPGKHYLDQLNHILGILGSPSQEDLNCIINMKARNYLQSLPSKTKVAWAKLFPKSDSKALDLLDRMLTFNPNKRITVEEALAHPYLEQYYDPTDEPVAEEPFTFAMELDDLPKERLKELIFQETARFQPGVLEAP
Method in brief: (§1)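 Single-concentration profiling at 1.0 µM in a 28-kinase SelectScreen panel; percent inhibition reported.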

[2] = molecular target: AMP-activated protein kinase, AMPK (Homo sapiens) (UniProt P54646+O43741+P54619+Q9UGJ0+Q9Y478+Q13131+Q9UGI9); assay: Inhibition of recombinant GST-tagged His-tagged full length human AMPK expressed in baculovirus expression system at 1 uM measured by select screen assay; method in brief: as §1
[3] = molecular target: Protein kinase C alpha type (Homo sapiens) (UniProt P17252); assay: Inhibition of recombinant GST-tagged human full length PRKCA expressed in insect expression system at 1 uM measured by select screen assay relative to control; method in brief: as §1
[4] = system: KM12; assay: cells; conditions: Homo sapiens, KM12, 72 h
[5] = system: KM12; assay: Cell cycle arrest in human KM12 cells assessed as accumulation of cells at greater G1 phase at 125 nM measured after 48 hrs by AnnexinV-FITC/PI staining based flowcytometry method relative to control; format: functional
[6] = molecular target: Epidermal growth factor receptor (Homo sapiens) (UniProt P00533); assay: Inhibition of recombinant GST-tagged human EGFR (668 to 1210) expressed in baculovirus expression system at 1 uM measured by select screen assay relative to control; method in brief: as §1
Chain of Epidermal growth factor receptor (Homo sapiens) (P00533 whole entry): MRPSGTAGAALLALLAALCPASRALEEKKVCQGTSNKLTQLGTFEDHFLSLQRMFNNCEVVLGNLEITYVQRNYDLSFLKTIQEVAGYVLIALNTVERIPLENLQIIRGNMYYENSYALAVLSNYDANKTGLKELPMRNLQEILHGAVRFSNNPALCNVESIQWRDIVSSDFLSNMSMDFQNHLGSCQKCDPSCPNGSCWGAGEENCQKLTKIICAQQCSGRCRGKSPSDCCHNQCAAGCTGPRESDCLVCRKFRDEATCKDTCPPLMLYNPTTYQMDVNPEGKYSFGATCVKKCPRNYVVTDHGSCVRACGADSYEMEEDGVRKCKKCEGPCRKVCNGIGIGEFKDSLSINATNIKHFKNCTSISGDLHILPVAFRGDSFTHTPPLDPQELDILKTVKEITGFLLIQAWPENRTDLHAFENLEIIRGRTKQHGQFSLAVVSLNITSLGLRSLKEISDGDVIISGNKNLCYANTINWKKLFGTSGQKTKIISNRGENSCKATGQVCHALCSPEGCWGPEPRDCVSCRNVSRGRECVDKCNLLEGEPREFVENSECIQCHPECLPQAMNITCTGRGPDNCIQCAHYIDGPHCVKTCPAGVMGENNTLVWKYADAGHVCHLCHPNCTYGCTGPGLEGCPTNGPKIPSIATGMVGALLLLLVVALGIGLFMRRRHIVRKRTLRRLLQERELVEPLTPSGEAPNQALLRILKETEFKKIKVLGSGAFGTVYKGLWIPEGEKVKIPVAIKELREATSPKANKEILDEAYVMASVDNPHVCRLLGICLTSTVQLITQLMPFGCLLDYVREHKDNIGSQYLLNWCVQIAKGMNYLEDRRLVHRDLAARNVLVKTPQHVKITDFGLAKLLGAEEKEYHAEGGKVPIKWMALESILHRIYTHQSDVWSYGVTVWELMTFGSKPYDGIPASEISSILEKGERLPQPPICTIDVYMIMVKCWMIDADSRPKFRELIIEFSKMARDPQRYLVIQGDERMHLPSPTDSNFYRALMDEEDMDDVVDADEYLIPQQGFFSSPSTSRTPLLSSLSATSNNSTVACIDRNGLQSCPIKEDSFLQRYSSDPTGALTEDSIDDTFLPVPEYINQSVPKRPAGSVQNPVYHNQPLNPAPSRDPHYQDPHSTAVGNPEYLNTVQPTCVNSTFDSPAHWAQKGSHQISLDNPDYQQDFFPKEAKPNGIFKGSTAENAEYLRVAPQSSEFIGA

[7] = Half life in Sprague dawley rat at 1 mg/kg, iv; format: ADME, organism-based; conditions: in vivo
Method in brief: (§2)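 Blood was collected into heparin tubes at specified time points and centrifuged at once (4 °C, 4000 rpm, 20 min). Plasma levels were quantified by LC-MS/MS. Parameters came from noncompartmental analysis.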

[8] = system: KM12; assay: Induction of apoptosis in human KM12 cells assessed as necrotic cells at 1000 nM measured after 48 hrs by AnnexinV-FITC/PI staining based flowcytometry assay relative to control; format: functional
Method in brief: (§3)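 They were detached with trypsin, washed twice in PBS, and 10^5 cells were suspended in Annexin V binding buffer. Cells were stained with FITC-Annexin V and PI for 10 min at room temperature in the dark, diluted with PBS and analysed by flow cytometry.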

[9] = system: KM12; assay: Induction of apoptosis in human KM12 cells assessed as viable cells at 125 nM measured after 48 hrs by AnnexinV-FITC/PI staining based flowcytometry assay relative to control; format: functional; conditions: read-out: Activity
Method in brief: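 10^5 cells in Annexin V binding buffer stained with FITC-Annexin V and PI for 10 min at room temperature in the dark, diluted with PBS and analysed by flow cytometry (FITC 494/518 nm, PI 535/617 nm).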

[10] = Stability in human liver microsomes assessed as half life at 100 uM measured after 60 mins by LC-MS/MS analysis; format: ADME, Microsome; conditions: 1 h
Method in brief: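 Human liver microsomes diluted to 0.59 mg/mL working solution in 100 mM potassium phosphate, prewarmed 10 min at 37 °C; compound added from a 100 µM working solution. NADPH (in 10 mM MgCl2) added to one plate, buffer instead in no-cofactor control. Incubated at 37 °C, quenched at 5, 15, 30, 45, 60 min, centrifuged, analysed by LC-MS/MS.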

[11] = system: KM12; assay: Cell cycle arrest in human KM12 cells assessed as accumulation of cells at G2 phase at 250 nM measured after 48 hrs by AnnexinV-FITC/PI staining based flowcytometry method relative to control; format: functional
[12] = AUC (0 to infinity) in Sprague dawley rat at 1 mg/kg, iv; format: ADME, organism-based; parameters: time infinity, route intravenous, dose 1 mg/kg; conditions: in vivo; method in brief: as §2
[13] = system: KM12; assay: Cell cycle arrest in human KM12 cells assessed as accumulation of cells at G1 phase at 125 nM measured after 48 hrs by AnnexinV-FITC/PI staining based flowcytometry method relative to control; format: functional
[14] = system: KM12; assay: Cell cycle arrest in human KM12 cells assessed as accumulation of cells at less G1 phase at 500 nM measured after 48 hrs by AnnexinV-FITC/PI staining based flowcytometry method relative to control; format: functional
[15] = molecular target: Dual specificity mitogen-activated protein kinase kinase 1 (Homo sapiens) (UniProt Q02750); assay: Inhibition of recombinant His-tagged full length human MEK expressed in baculovirus expression system at 1 uM measured by select screen assay relative to control; method in brief: as §1
Chain of Dual specificity mitogen-activated protein kinase kinase 1 (Homo sapiens) (Q02750 whole entry): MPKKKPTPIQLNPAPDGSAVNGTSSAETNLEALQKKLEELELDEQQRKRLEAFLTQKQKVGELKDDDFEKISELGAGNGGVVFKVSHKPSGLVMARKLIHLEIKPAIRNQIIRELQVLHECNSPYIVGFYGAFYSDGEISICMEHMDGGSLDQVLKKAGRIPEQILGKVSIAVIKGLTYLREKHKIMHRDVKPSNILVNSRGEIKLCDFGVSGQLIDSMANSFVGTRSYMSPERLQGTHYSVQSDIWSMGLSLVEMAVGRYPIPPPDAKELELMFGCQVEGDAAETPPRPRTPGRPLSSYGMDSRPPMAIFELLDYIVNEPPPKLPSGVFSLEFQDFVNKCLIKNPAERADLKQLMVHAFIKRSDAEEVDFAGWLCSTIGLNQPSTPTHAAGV

[16] = molecular target: Proto-oncogene tyrosine-protein kinase ROS (Homo sapiens) (UniProt P08922); assay: Inhibition of recombinant GST-tagged human ROS1 expressed in baculovirus expression system at 1 uM measured by select screen assay relative to control; method in brief: as §1
[17] = system: KM12; assay: Cell cycle arrest in human KM12 cells assessed as accumulation of cells at G1 phase at 250 nM measured after 48 hrs by AnnexinV-FITC/PI staining based flowcytometry method relative to control; format: functional
[18] = system: KM12; assay: Induction of apoptosis in human KM12 cells assessed as late apoptotic cells at 125 nM measured after 48 hrs by AnnexinV-FITC/PI staining based flowcytometry assay relative to control; format: functional; method in brief: as §3
[19] = molecular target: NT-3 growth factor receptor (Homo sapiens, UniProt Q16288); assay: Inhibition of recombinant His-tagged human TRKC expressed in baculovirus expression system at 1 uM measured by select screen assay relative to control; method in brief: as §1
Chain of NT-3 growth factor receptor (Q16288 32-839 limits assumed): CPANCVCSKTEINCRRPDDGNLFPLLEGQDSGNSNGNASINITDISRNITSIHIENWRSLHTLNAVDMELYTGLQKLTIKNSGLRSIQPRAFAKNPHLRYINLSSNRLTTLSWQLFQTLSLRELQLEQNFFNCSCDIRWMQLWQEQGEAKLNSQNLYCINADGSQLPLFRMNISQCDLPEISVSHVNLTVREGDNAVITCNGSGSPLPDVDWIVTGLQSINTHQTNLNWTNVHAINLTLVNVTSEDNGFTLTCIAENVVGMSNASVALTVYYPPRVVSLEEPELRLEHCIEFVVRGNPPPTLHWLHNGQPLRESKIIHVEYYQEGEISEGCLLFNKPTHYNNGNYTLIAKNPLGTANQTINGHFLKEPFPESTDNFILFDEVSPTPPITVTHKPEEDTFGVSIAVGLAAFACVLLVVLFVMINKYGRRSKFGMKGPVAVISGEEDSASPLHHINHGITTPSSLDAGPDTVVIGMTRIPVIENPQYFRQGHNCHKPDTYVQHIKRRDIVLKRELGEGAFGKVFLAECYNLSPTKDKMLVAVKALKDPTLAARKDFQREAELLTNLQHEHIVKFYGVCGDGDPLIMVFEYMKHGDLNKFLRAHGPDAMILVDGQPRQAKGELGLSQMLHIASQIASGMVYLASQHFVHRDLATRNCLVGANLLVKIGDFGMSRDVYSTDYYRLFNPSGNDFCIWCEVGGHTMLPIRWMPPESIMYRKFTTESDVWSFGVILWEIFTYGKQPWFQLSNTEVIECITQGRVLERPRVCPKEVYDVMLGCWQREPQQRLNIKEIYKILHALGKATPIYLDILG

[20] = system: A549; assay: cells; conditions: Homo sapiens, A549, 72 h
[21] = system: KM12; assay: Induction of apoptosis in human KM12 cells assessed as early apoptotic cells at 62.5 nM measured after 48 hrs by AnnexinV-FITC/PI staining based flowcytometry assay relative to control; format: functional; method in brief: as §3
[22] = system: KM12; assay: Cell cycle arrest in human KM12 cells assessed as accumulation of cells at G2 phase at 125 nM measured after 48 hrs by AnnexinV-FITC/PI staining based flowcytometry method relative to control; format: functional
[23] = system: KM12; assay: Cell cycle arrest in human KM12 cells assessed as accumulation of cells at G1 phase at 62.5 nM measured after 48 hrs by AnnexinV-FITC/PI staining based flowcytometry method relative to control; format: functional
[24] = Stability in human plasma assessed as compound remaining incubated for 120 mins by LC-MS/MS analysis; format: ADME, cell-free; conditions: read-out: Stability
Method in brief: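 Pooled frozen human plasma thawed at 37 °C, centrifuged to remove clots, pH adjusted to 7.4 if required. Spiked to 2 µM final (from 100 µM dosing solution), in duplicate, incubated at 37 °C in a water bath. Sampled at 0, 10, 30, 60 and 120 min, quenched with acetonitrile stop solution containing internal standards, centrifuged, and supernatant analysed by LC-MS/MS for percent remaining.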

[25] = system: KM12; assay: Cell cycle arrest in human KM12 cells assessed as accumulation of cells at G2 phase at 1000 nM measured after 48 hrs by AnnexinV-FITC/PI staining based flowcytometry method relative to control; format: functional
[26] = system: KM12; assay: Induction of apoptosis in human KM12 cells assessed as early apoptotic cells at 250 nM measured after 48 hrs by AnnexinV-FITC/PI staining based flowcytometry assay relative to control; format: functional; method in brief: as §3
[27] = molecular target: Tyrosine-protein kinase BTK (Homo sapiens) (UniProt Q06187); assay: Inhibition of recombinant His-tagged full length human BTK expressed in baculovirus expression system at 1 uM measured by select screen assay relative to control; method in brief: as §1
Chain of Tyrosine-protein kinase BTK (Homo sapiens) (Q06187 whole entry): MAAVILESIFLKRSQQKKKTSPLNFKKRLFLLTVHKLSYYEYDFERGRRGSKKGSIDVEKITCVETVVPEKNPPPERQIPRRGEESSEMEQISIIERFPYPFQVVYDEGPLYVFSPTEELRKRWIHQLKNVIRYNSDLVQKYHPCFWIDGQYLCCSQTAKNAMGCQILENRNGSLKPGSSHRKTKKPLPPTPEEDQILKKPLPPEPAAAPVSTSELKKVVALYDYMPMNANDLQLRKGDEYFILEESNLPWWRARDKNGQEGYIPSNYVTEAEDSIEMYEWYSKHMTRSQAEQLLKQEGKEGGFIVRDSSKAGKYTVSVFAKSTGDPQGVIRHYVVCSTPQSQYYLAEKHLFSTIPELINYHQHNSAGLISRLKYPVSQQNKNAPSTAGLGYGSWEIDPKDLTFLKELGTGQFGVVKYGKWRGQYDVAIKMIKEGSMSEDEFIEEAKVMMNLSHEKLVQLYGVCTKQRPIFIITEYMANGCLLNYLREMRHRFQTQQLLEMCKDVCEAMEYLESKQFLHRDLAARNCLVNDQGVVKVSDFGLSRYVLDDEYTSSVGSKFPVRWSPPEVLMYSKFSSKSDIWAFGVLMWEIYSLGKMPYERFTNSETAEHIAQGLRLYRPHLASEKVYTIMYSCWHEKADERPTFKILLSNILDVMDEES

## CN1CCN(c2ccc(C(=O)Nc3n[nH]c4c3CN(Cc3cc(F)cc(F)c3)C4(C)C)cc2)CC1
[1]
  inhibition: 0%
[2]
  inhibition: 53%
[3]
  inhibition: 3%
[4]
  IC50: 0.082 µM
[5]
  Activity: 2.45%
[6]
  inhibition: 4%
[7]
  half-life: 1.51 h
[8]
  Activity: 0.04%
[9]
  viability at 0.125 µM: 63.5%
[10]
  t1/2: 0.493 h
[11]
  Activity: 9.26%
[12]
  AUC(0-inf): 2080 ng·h/mL
[13]
  Activity: 56.6%
[14]
  Activity: 7.65%
[15]
  inhibition: 8%
[16]
  inhibition: 10%
[17]
  Activity: 74%
[18]
  Activity: 18.23%
[19]
  inhibition: 99%
[20]
  IC50: 72.3 µM
[21]
  Activity: 19.55%
[22]
  Activity: 11.5%
[23]
  Activity: 40.3%
[24]
  remaining at 2 h: 101%
[25]
  Activity: 8.92%
[26]
  Activity: 32.95%
[27]
  inhibition: 35%
